Experimental data: ChEMBL document CHEMBL1145361, “3-Amino-1-alkyl-cyclopentane carboxamides as small molecule antagonists of the human and murine CC chemokine receptor 2” (Bioorg Med Chem Lett, 2007)

Tests used:
[1] = target: C-C chemokine receptor type 2 (Mus musculus, UniProt P51683); assay: Displacement of [125I]MCP1 from mouse CCR2 receptor expressed in CHO cells; assay type: cell-based
[2] = target: C-C chemokine receptor type 2 (Homo sapiens, UniProt P41597, I40L); assay: Displacement of [125I]MCP1 from human CCR2 I40L mutant expressed in CHO cells; assay type: cell-based
How it was run: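 Radioligand competition was run at room temperature for 45 min in 50 mM Hepes, 5 mM MgCl2, 1 mM CaCl2, pH 7.4, with 0.5% BSA and protease inhibitors. The reaction was stopped by filtration through GF/B filters presoaked in 0.10% polyethyleneimine to separate bound from free ligand.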

[3] = target: C-C chemokine receptor type 2 (Mus musculus) (UniProt P51683); assay: Displacement of [125I]MCP1 from mouse CCR2 receptor expressed in CHO cells at 1 uM; assay type: cell-based
[4] = Tmax in Sprague-Dawley rat at 3 mg/kg, po; assay type: ADME, organism-based; parameters: dose 3 mg/kg, route oral; settings: in vivo
How it was run: (§1)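 Male Sprague–Dawley rats were dosed intravenously at 1.0 mg/kg and orally at 3.0 mg/kg. Clearance, volume of distribution, t1/2, Cmax, Tmax, oral bioavailability (F%) and AUC were determined, with oral AUC normalized.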

[5] = Bioavailability in Sprague-Dawley rat at 3 mg/kg, po; assay type: ADME, organism-based; settings: in vivo; how it was run: as §1
[6] = Volume of distribution in Sprague-Dawley rat at 1 mg/kg, iv; assay type: ADME, organism-based; parameters: dose 1 mg/kg, route intravenous; settings: in vivo, read-out: Vdss; how it was run: as §1
[7] = target: C-C chemokine receptor type 2 (Homo sapiens, UniProt P41597); assay: Inhibition of Ca2+ flux in human monocytes; assay type: functional, cell-based
[8] = Half life in Sprague-Dawley rat at 1 mg/kg, iv; assay type: ADME, organism-based; parameters: dose 1 mg/kg, route intravenous; settings: in vivo; how it was run: as §1
[9] = Clearance in Sprague-Dawley rat at 1 mg/kg, iv; assay type: ADME, organism-based; parameters: dose 1 mg/kg, route intravenous; settings: in vivo; how it was run: as §1
[10] = Half life in Sprague-Dawley rat at 3 mg/kg, po; assay type: ADME, organism-based; parameters: dose 3 mg/kg, route oral; settings: in vivo; how it was run: as §1
[11] = Cmax in Sprague-Dawley rat at 3 mg/kg, po; assay type: ADME, organism-based; parameters: dose 3 mg/kg, route oral; settings: in vivo; how it was run: as §1

C-C chemokine receptor type 2 (Mus musculus, UniProt P51683), sequence (P51683 whole entry): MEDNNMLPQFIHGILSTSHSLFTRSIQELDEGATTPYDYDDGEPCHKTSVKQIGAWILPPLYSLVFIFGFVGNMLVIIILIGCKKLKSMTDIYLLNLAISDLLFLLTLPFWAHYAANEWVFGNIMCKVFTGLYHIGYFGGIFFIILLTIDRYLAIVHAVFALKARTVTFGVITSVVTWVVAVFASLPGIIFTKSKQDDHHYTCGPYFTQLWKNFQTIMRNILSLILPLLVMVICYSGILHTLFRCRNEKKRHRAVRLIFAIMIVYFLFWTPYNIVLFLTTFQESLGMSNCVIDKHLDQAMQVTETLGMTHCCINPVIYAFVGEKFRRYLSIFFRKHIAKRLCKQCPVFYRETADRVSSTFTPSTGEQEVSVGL
C-C chemokine receptor type 2 (Homo sapiens, UniProt P41597, I40L), sequence (P41597 whole entry I40L): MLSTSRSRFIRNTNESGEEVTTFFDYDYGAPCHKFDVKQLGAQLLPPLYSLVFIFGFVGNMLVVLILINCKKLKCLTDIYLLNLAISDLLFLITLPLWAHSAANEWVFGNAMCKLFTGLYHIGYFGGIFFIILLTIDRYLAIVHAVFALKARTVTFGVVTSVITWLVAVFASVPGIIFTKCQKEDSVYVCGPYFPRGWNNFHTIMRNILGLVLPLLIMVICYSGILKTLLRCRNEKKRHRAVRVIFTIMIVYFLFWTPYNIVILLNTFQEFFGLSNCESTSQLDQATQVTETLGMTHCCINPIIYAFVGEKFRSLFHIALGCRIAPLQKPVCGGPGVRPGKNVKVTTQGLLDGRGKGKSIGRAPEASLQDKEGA
C-C chemokine receptor type 2 (Homo sapiens, UniProt P41597), sequence (P41597 whole entry): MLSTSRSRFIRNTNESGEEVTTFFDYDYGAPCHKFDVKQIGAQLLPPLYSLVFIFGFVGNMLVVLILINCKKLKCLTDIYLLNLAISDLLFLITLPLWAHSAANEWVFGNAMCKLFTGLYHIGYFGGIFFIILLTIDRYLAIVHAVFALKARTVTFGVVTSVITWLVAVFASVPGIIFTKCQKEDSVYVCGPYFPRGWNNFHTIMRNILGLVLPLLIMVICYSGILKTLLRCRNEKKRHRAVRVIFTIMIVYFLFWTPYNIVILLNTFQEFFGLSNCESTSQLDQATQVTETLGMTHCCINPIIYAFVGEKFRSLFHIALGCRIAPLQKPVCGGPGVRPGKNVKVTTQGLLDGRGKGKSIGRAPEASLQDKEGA
C-C chemokine receptor type 2 (Mus musculus), sequence (P51683 whole entry, looked up): as the sequence (P51683 whole entry) above

IC50 [1] [nM] | IC50 [2] [nM] | Compound | further results
64 | 19 | C[C@H]1CN([C@@H]2CC[C@](CC3CCC3)(C(=O)NCc3cc(C(F)(F)F)cc(C(F)(F)F)c3)C2)CC[C@]12C=Cc1ccccc12 | 
63.5 | 20 | C[C@H]1CN(C2CCC(CC3CC3)(C(=O)NCc3cc(C(F)(F)F)cc(C(F)(F)F)c3)C2)CC[C@]12C=Cc1ccccc12 (stereo partly specified) | 
93 | 15.5 | COCC1(C(=O)NCc2cc(C(F)(F)F)cc(C(F)(F)F)c2)CCC(N2CC[C@]3(C=Cc4ccccc43)[C@@H](C)C2)C1 (stereo partly specified) | 
279 | 231 | CCCCCCC1(C(=O)NCc2cc(C(F)(F)F)cc(C(F)(F)F)c2)CCC(N2CC[C@]3(C=Cc4ccccc43)[C@@H](C)C2)C1 (stereo partly specified) | 
126 | 9 | C[C@H]1CN([C@@H]2CC[C@](C)(C(=O)NCc3cc(C(F)(F)F)cc(C(F)(F)F)c3)C2)CC[C@]12C=Cc1ccccc12 | 
65.5 | 13 | CSC[C@]1(C(=O)NCc2cc(C(F)(F)F)cc(C(F)(F)F)c2)CC[C@@H](N2CC[C@]3(C=Cc4ccccc43)[C@@H](C)C2)C1 | 
26 | 8 | CC(C)C[C@]1(C(=O)NCc2cc(C(F)(F)F)cc(C(F)(F)F)c2)CC[C@@H](N2CC[C@]3(C=Cc4ccccc43)[C@@H](C)C2)C1 | 
351 | 28 | CS[C@]1(C(=O)NCc2cc(C(F)(F)F)cc(C(F)(F)F)c2)CC[C@@H](N2CC[C@]3(C=Cc4ccccc43)[C@@H](C)C2)C1 | 
17.5 | 10 | CCC1(C(=O)NCc2cc(C(F)(F)F)cc(C(F)(F)F)c2)CCC(N2CC[C@]3(C=Cc4ccccc43)[C@@H](C)C2)C1 (stereo partly specified) | 
44.3 | 16 | CCC[C@]1(C(=O)NCc2cc(C(F)(F)F)cc(C(F)(F)F)c2)CC[C@@H](N2CC[C@]3(C=Cc4ccccc43)[C@@H](C)C2)C1 | 
128 | 27 | CCCCCCC1(C(=O)NCc2cc(F)cc(C(F)(F)F)c2)CCC(N2CC[C@]3(C=Cc4ccccc43)[C@@H](C)C2)C1 (stereo partly specified) | 

Further lines, the compound ahead of its results:

Compound | IC50 [1] [nM] | IC50 [2] [nM] | further results
COCC1(C(=O)NCc2cc(F)cc(C(F)(F)F)c2)CCC(N2CC[C@]3(C=Cc4ccccc43)[C@@H](C)C2)C1 (stereo partly specified) | 74 | 8.5 | 
C[C@H]1CN(C2CCC(C(=O)NCc3cc(C(F)(F)F)cc(C(F)(F)F)c3)(C3CC3)C2)CC[C@]12C=Cc1ccccc12 (stereo partly specified) | 45 | 6.5 | 
C[C@H]1CN(C2CCC(CC3CC3)(C(=O)NCc3cc(F)cc(C(F)(F)F)c3)C2)CC[C@]12C=Cc1ccccc12 (stereo partly specified) | 15 | 5.5 | 
CC(C)[C@]1(C(=O)NCc2cc(C(F)(F)F)cc(C(F)(F)F)c2)CC[C@@H](N2CC[C@]3(C=Cc4ccccc43)[C@@H](C)C2)C1 | 15 | 7.6 | 
C[C@H]1CN([C@@H]2CC[C@H](C(=O)NCc3cc(C(F)(F)F)cc(C(F)(F)F)c3)C2)CC[C@]12C=Cc1ccccc12 |  | 20 | Activity [3]: 27%
CCCC1(C(=O)NCc2cc(F)cc(C(F)(F)F)c2)CCC(N2CC[C@]3(C=Cc4ccccc43)[C@@H](C)C2)C1 (stereo partly specified) | 17 | 5 | 
C[C@H]1CN(C2CCC(CC3CCC3)(C(=O)NCc3cc(F)cc(C(F)(F)F)c3)C2)CC[C@]12C=Cc1ccccc12 (stereo partly specified) | 28 | 6.3 | 
C[C@H]1CN(C2CCC(CC3CCC3)(C(=O)NCc3cc(F)cc(C(F)(F)F)c3)C2)CC[C@]12C=Cc1ccccc12 (single isomer, unassigned; diastereomer 4) [listing 1 of 2 here] |  |  | Activity [3]: 49%
C[C@H]1CN(C2CCC(CC3CCC3)(C(=O)NCc3cc(F)cc(C(F)(F)F)c3)C2)CC[C@]12C=Cc1ccccc12 (single isomer, unassigned; diastereomer 2) | 147 | 32 | 
C[C@H]1CN(C2CCC(CC3CCC3)(C(=O)NCc3cc(F)cc(C(F)(F)F)c3)C2)CC[C@]12C=Cc1ccccc12 (single isomer, unassigned; diastereomer 4) [listing 2 of 2 here] |  | 229 | 
C[C@H]1CN(C2CCC(CC3CCC3)(C(=O)NCc3cc(F)cc(C(F)(F)F)c3)C2)CC[C@]12C=Cc1ccccc12 (single isomer, unassigned; diastereomer 3) | 559 | 135 | 
CS[C@]1(C(=O)NCc2cc(F)cc(C(F)(F)F)c2)CC[C@@H](N2CC[C@]3(C=Cc4ccccc43)[C@@H](C)C2)C1 | 193 | 67 | 
CC(C)[C@]1(C(=O)NCc2cc(F)cc(C(F)(F)F)c2)CC[C@@H](N2CC[C@]3(C=Cc4ccccc43)[C@@H](C)C2)C1 | 5 | 3.1 | Tmax [4]: 0.83 h; bioavailability [5]: 32%; Vd [6]: 2.99 L/kg; IC50 [7]: 0.71 nM; half-life [8]: 2.5 h; clearance [9]: 19.4 mL/min/kg; half-life [10]: 2 h; Cmax [11]: 414 nM
CSC[C@]1(C(=O)NCc2cc(F)cc(C(F)(F)F)c2)CC[C@@H](N2CC[C@]3(C=Cc4ccccc43)[C@@H](C)C2)C1 | 17 | 3.5 | 
CCC1(C(=O)NCc2cc(F)cc(C(F)(F)F)c2)CCC(N2CC[C@]3(C=Cc4ccccc43)[C@@H](C)C2)C1 (stereo partly specified) | 3.5 | 3.3 | 
CC(C)C[C@]1(C(=O)NCc2cc(F)cc(C(F)(F)F)c2)CC[C@@H](N2CC[C@]3(C=Cc4ccccc43)[C@@H](C)C2)C1 | 7.5 | 3.9 | IC50 [7]: 2.04 nM
C[C@H]1CN([C@@H]2CC[C@@](C(=O)NCc3cc(F)cc(C(F)(F)F)c3)(C3CC3)C2)CC[C@]12C=Cc1ccccc12 | 8 | 1.9 | IC50 [7]: 0.63 nM
C[C@H]1CN([C@@H]2CC[C@](C)(C(=O)NCc3cc(F)cc(C(F)(F)F)c3)C2)CC[C@]12C=Cc1ccccc12 | 57 | 4 | 
